Legend:
Coagulation factor X = Coagulation factor X (Homo sapiens, UniProt P00742); assay: In vitro evaluation for the concentration needed for inhibiting factor Xa by 50%
[1] = In vitro evaluation for the concentration needed to double the Plasma recalcification clotting time; assay type: functional, Homo sapiens
Outline: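 Human plasma incubated with saline or inhibitor in saline for 2 min at 37 °C. Clotting started with 20 mM CaCl2 solution. Result given as the concentration that doubles plasma clotting time (CT2).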

Prothrombin = Prothrombin (Homo sapiens, UniProt P00734); assay: In vitro evaluation for the concentration needed for inhibiting thrombin by 50%
Rattus norvegicus [2] = assay: Ex vivo anticoagulant activity was measured by calculating the Activated partial thromboplastin time at 0.5 hr by dose of 300 mg/kg on oral administration in male Wistar rat; assay type: functional
Outline: (§1)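 Male Wistar rats (200-250 g), fasted overnight, given compound dissolved in water by stomach tube. Anesthetized with sodium thiopental (100 mg/kg, ip) 15 min after dosing. Jugular vein blood taken into trisodium citrate at several time points and centrifuged to platelet-poor plasma. APTT read after mixing plasma with saline and Platerin Plus activator, clotting started with 20 mM CaCl2. Reported as test/control ratio, mean ± SE, n = 4-5.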

Rattus norvegicus [3] = assay: Ex vivo anticoagulant activity was measured by calculating the Activated partial thromboplastin time at 1 hr by dose of 300 mg/kg on oral administration in male Wistar rat; assay type: functional; outline: as §1
Rattus norvegicus [4] = assay: Ex vivo anticoagulant activity was measured by calculating the Activated partial thromboplastin time at 2 hr by dose of 300 mg/kg on oral administration in male Wistar rat; assay type: functional; outline: as §1
Rattus norvegicus [5] = assay: Ex vivo anticoagulant activity was measured by calculating the Activated partial thromboplastin time at 4 hr by dose of 300 mg/kg on oral administration in male Wistar rat; assay type: functional; outline: as §1
Rattus norvegicus [6] = assay: Ex vivo anticoagulant activity was measured by calculating the Activated partial thromboplastin time (test/control) at 1 hr by dose of 100 mg/kg on oral administration in male Wistar rat; assay type: functional; outline: as §1
Rattus norvegicus [7] = assay: Ex vivo anticoagulant activity was measured by calculating the Activated partial thromboplastin time (test/control) at 2 hr by dose of 100 mg/kg on oral administration in male Wistar rat; assay type: functional; outline: as §1
Rattus norvegicus [8] = assay: Ex vivo anticoagulant activity was measured by calculating the Activated partial thromboplastin time (test/control) at 4 hr by dose of 100 mg/kg on oral administration in male Wistar rat; assay type: functional; outline: as §1
Rattus norvegicus [9] = assay: Ex vivo anticoagulant activity was measured by calculating the Activated partial thromboplastin time (test/control) at 0.5 h by dose of 100 mg/kg on oral administration in male Wistar rat; assay type: functional; outline: as §1

Coagulation factor X, sequence (P00742 41-179 limits assumed): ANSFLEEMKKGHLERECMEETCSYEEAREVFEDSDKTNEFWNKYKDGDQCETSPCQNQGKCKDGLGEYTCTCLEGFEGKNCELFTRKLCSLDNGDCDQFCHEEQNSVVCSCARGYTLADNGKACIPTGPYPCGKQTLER
Coagulation factor X, sequence (P00742 235-488 limits assumed): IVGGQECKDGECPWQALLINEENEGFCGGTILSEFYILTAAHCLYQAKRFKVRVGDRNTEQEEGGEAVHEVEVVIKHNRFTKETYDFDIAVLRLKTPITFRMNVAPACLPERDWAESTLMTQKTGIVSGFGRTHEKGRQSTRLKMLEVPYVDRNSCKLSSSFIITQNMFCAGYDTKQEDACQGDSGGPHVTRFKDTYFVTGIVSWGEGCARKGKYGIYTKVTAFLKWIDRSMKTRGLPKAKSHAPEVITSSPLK

With CC(=N)N1CC[C@H](Oc2ccc(C(Cc3cc4ccc(C(=N)N)cc4o3)C(=O)O)cc2)C1 (some centres not stated) the IC50 (Coagulation factor X) was 840 nM, the CT2 [1] was 5.6 µM and the IC50 (Prothrombin) was > 400 µM.

In the case of N=C(N)c1ccc2oc(CC(C(=O)O)c3ccc(O[C@H]4CCNC4)cc3)cc2c1 (some centres not stated), the CT2 [1] is reported as 14 µM, the Tested/Control (Rattus norvegicus [2]) is reported as 1.28 and the Tested/Control (Rattus norvegicus [3]) is reported as 1.4. The Tested/Control (Rattus norvegicus [4]) was 1.25, the Tested/Control (Rattus norvegicus [5]) was 1.2 and the IC50 (Prothrombin) was 230 µM.

Compound CCOC(=O)C(Cc1ccc2cc(C(=N)N)ccc2c1)c1ccc(O[C@H]2CCNC2)cc1 (some centres not stated) has an IC50 (Coagulation factor X) of 4200 nM, a CT2 [1] of 12.4 µM and an IC50 (Prothrombin) of 38 µM.

N=C(N)c1ccc2oc(CCc3ccc(O[C@H]4CCNC4)cc3)cc2c1 showed an IC50 (Coagulation factor X) of 940 nM, a CT2 [1] of 7.5 µM and an IC50 (Prothrombin) of 100 µM.

CCOC(=O)C(Cc1cc2cc(C(=N)N)ccc2o1)c1ccc(O[C@H]2CCNC2)cc1 (some centres not stated) gave an IC50 (Coagulation factor X) of 1000 nM, a CT2 [1] of 20 µM and a Tested/Control (Rattus norvegicus [2]) of 1.17. For the same compound, the Tested/Control (Rattus norvegicus [3]) was 1.17, the Tested/Control (Rattus norvegicus [4]) was 1.19 and the Tested/Control (Rattus norvegicus [5]) was 1.21. For the same compound, the IC50 (Prothrombin) was 21 µM.

With CCOC(=O)C(Cc1ccc(O[C@H]2CCNC2)cc1)c1cc2cc(C(=N)N)ccc2o1 (some centres not stated) the IC50 (Coagulation factor X) was 52000 nM, the CT2 [1] was 31 µM and the Tested/Control (Rattus norvegicus [2]) was 0.98. For the same compound, the Tested/Control (Rattus norvegicus [3]) was 1.3, the Tested/Control (Rattus norvegicus [4]) was 1.11 and the Tested/Control (Rattus norvegicus [5]) was 1.05. The IC50 (Prothrombin) was 20 µM.

In the case of CC(=N)N1CC[C@H](Oc2ccc(C(Cc3ccc4cc(C(=N)N)ccc4c3)C(=O)O)cc2)C1 (some centres not stated), the CT2 [1] is reported as 4.4 µM.

CCOC(=O)C(Cc1cc2ccc(C(=N)N)cc2o1)c1ccc(O[C@H]2CCNC2)cc1 (some centres not stated) gave an IC50 (Coagulation factor X) of 1700 nM, a CT2 [1] of 8.3 µM and an IC50 (Prothrombin) of 36 µM.

In the case of CC(=N)N1CC[C@H](Oc2ccc([C@@H](Cc3ccc4ccc(C(=N)N)cc4c3)C(=O)O)cc2)C1, the CT2 [1] is reported as 6 µM.

In the case of N=C(N)c1ccc2cc(CC(C(=O)O)c3ccc(O[C@H]4CCNC4)cc3)oc2c1 (some centres not stated), the IC50 (Coagulation factor X) is reported as 1700 nM, the CT2 [1] is reported as 16 µM and the IC50 (Prothrombin) is reported as > 1000 µM.

CC(=N)N1CC[C@H](Oc2ccc([C@H](Cc3ccc4ccc(C(=N)N)cc4c3)C(=O)O)cc2)C1 [DX-9065A] gave a CT2 [1] of 0.5 µM, a Tested/Control (Rattus norvegicus [6]) of 1.51 and a Tested/Control (Rattus norvegicus [7]) of 1.48. The Tested/Control (Rattus norvegicus [8]) was 1.28 and the Tested/Control (Rattus norvegicus [9]) was 1.63.

CC(=N)N1CC[C@H](Oc2ccc(CCc3cc4cc(C(=N)N)ccc4o3)cc2)C1 gave an IC50 (Coagulation factor X) of 640 nM, a CT2 [1] of 1.2 µM and an IC50 (Prothrombin) of 4 µM.

Compound CC(=N)N1CC[C@H](Oc2ccc(C(Cc3cc4cc(C(=N)N)ccc4o3)C(=O)O)cc2)C1 (some centres not stated) has an IC50 (Coagulation factor X) of 500 nM, a CT2 [1] of 6 µM and an IC50 (Prothrombin) of 15 µM.

With CCOC(=O)C(Cc1ccc2ccc(C(=N)N)cc2c1)c1ccc(O[C@H]2CCNC2)cc1 (some centres not stated) the IC50 (Coagulation factor X) was 310 nM, the CT2 [1] was 3.2 µM and the IC50 (Prothrombin) was > 600 µM.

Compound N=C(N)c1ccc2oc(CCc3cc4cc(C(=N)N)ccc4o3)cc2c1 has an IC50 (Coagulation factor X) of 100 nM, a CT2 [1] of 1.6 µM and an IC50 (Prothrombin) of 5 µM.

CC(=N)N1CC[C@H](Oc2ccc(C(Cc3ccc4ccc(C(=N)N)cc4c3)C(=O)O)cc2)C1 (some centres not stated) gave a CT2 [1] of 1.3 µM.

In the case of N=C(N)c1ccc2ccc(CC(C(=O)O)c3ccc(O[C@H]4CCNC4)cc3)cc2c1 (some centres not stated), the IC50 (Coagulation factor X) is reported as 200 nM, the CT2 [1] is reported as 3.2 µM and the IC50 (Prothrombin) is reported as > 1600 µM.

For N=C(N)c1ccc2cc(CC(C(=O)O)c3ccc(O[C@H]4CCNC4)cc3)ccc2c1 (some centres not stated), the IC50 (Coagulation factor X) was 4100 nM, the CT2 [1] was 22 µM and the IC50 (Prothrombin) was > 100 µM.

Compound N=C(N)c1ccc2oc(C(Cc3ccc(O[C@H]4CCNC4)cc3)C(=O)O)cc2c1 (some centres not stated) has an IC50 (Coagulation factor X) of 45000 nM, a CT2 [1] of 14 µM and a Tested/Control (Rattus norvegicus [3]) of 1.33. For the same compound, the Tested/Control (Rattus norvegicus [4]) was 1.15, the Tested/Control (Rattus norvegicus [5]) was 1.16 and the IC50 (Prothrombin) was 9 µM.
